Laboratory results from ChEMBL document CHEMBL1133750, “X-Ray structure of cytotoxic trans-[PtCl(2)(dimethylamine)(isopropylamine)]: interstrand cross-link efficiency, DNA sequence specificity, and inhibition of the B-Z transition” (J Med Chem, 2000).

What was measured:
[1] = Ratio of the amount of platinum bound per nucleotide to ri (0.01)
Summary of the method: (§1)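 Linear pBR322 DNA (20 μg/mL) in 10 mM NaClO₄ incubated at 37 °C with Pt compound at input Pt/nucleotide ratio ri of 0.01–0.20; 24 h for the rb/ri series, aliquots at various times for kinetics. Unbound drug removed by ethanol/0.3 M sodium acetate (pH 4.8) precipitation of DNA; Pt bound per nucleotide (rb) measured by TXRF; rb/ri given as percent; mean ± SD.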

[2] = Ratio of the amount of platinum bound per nucleotide to ri (0.05); summary of the method: as §1
[3] = Ratio of the amount of platinum bound per nucleotide to ri (0.10); summary of the method: as §1
[4] = Ratio of the amount of platinum bound per nucleotide to ri (0.15); summary of the method: as §1
[5] = Ratio of the amount of platinum bound per nucleotide to ri (0.20); summary of the method: as §1

CISPLATIN
Ratio [1]: 97% | Ratio [2]: 95% | Ratio [3]: 90% | Ratio [4]: 80% | Ratio [5]: 75%

Trans-[PtCl2(dimethylamine)isopropylamine)] (tdmaipa)
Ratio [1]: 85% | Ratio [2]: 82% | Ratio [3]: 76% | Ratio [4]: 70% | Ratio [5]: 68%
